In ChEMBL document CHEMBL1629526, “4-[1-(Substituted aryl/alkyl carbonyl)-benzoimidazol-2-yl]-benzenesulfonic acids: synthesis, antimicrobial activity, QSAR studies, and antiviral evaluation” (Eur J Med Chem, 2010):
Values after ≈ are worked out from the molar mass of the structure shown.

What was measured:
[1] = tested on: Staphylococcus aureus; test: Antimicrobial activity against Staphylococcus aureus after 24 hrs by tube dilution method; assay type: functional
[2] = tested on: Bacillus subtilis; test: Antimicrobial activity against Bacillus subtilis after 24 hrs by tube dilution method; assay type: functional
Method in brief: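 Serial dilutions in double-strength nutrient broth (I.P.) with ciprofloxacin as reference, tube dilution, incubated 37 °C for 24 h. MIC is the lowest concentration that inhibited growth.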

[3] = tested on: Escherichia coli; test: Antimicrobial activity against Escherichia coli after 24 hrs by tube dilution method; assay type: functional
[4] = tested on: Candida albicans; test: Antimicrobial activity against Candida albicans after 48 hrs by tube dilution method; assay type: functional
[5] = tested on: Aspergillus niger; test: Antimicrobial activity against Aspergillus niger after 7 days by tube dilution method; assay type: functional; conditions: 168 h
[6] = Cytotoxicity against cat CRFK cells assessed as cell viability by MTS assay; assay type: cell-based, Felis catus; conditions: crfk
Method in brief: (§1)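 Uninfected cultures were run in parallel with the antiviral assays. Viability was read by colorimetric formazan MTS assay.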

[7] = tested on: Felid alphaherpesvirus 1; test: Antiviral activity against Feline herpesvirus 1 infected in cat CRFK cells assessed as inhibition of virus induced cytopathicity after 2 to 4 days by MTS assay; assay type: functional, organism-based; conditions: Felid alphaherpesvirus 1, CRFK
[8] = tested on: Feline coronavirus; test: Antiviral activity against Feline coronavirus infected in cat CRFK cells assessed as inhibition of virus induced cytopathicity after 2 to 4 days by MTS assay; assay type: functional, organism-based; conditions: Alphacoronavirus 1, CRFK
[9] = Cytotoxicity against human HEL cells assessed as altered cell morphology; assay type: cell-based
Method in brief: (§2)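 Uninfected cell cultures run alongside the antiviral assays, exposed to serial compound dilutions and incubated at 37 °C for 2–4 days. Toxicity was scored microscopically and reported as the minimum cytotoxic concentration (MCC), the lowest concentration causing a detectable change in normal cell morphology.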

[10] = tested on: Human alphaherpesvirus 1; test: Antiviral activity against Herpes simplex virus 1 KOS infected in HEL cells assessed as inhibition of virus induced cytopathicity after 2 to 4 days by MTS assay; assay type: functional, organism-based; conditions: Human alphaherpesvirus 1, KOS
[11] = tested on: Human alphaherpesvirus 2; test: Antiviral activity against Herpes simplex virus 2 G infected in HEL cells assessed as inhibition of virus induced cytopathicity after 2 to 4 days by MTS assay; assay type: functional, organism-based; conditions: Human alphaherpesvirus 2, strain G
[12] = tested on: Vaccinia virus; test: Antiviral activity against Vaccinia virus infected in HEL cells assessed as inhibition of virus induced cytopathicity after 2 to 4 days by MTS assay; assay type: functional, organism-based; conditions: Orthopoxvirus vaccinia
[13] = tested on: Vesicular stomatitis virus; test: Antiviral activity against Vesicular stomatitis virus infected in HEL cells assessed as inhibition of virus induced cytopathicity after 2 to 4 days by MTS assay; assay type: functional, organism-based
[14] = tested on: Human alphaherpesvirus 1; test: Antiviral activity against thymidine kinase deficient acyclovir-resistant Herpes simplex virus 1 KOS infected in HEL cells assessed as inhibition of virus induced cytopathicity after 2 to 4 days by MTS assay; assay type: functional, organism-based; conditions: Human alphaherpesvirus 1, KOS
[15] = tested on: HeLa; test: Cytotoxicity against human HeLa cells assessed as cell viability by MTS assay; assay type: cell-based; conditions: hela; method in brief: as §1
[16] = Cytotoxicity against human HeLa cells assessed as altered cell morphology; assay type: cell-based; method in brief: as §2
[17] = tested on: Vesicular stomatitis virus; test: Antiviral activity against Vesicular stomatitis virus infected in human HeLa cells assessed as inhibition of virus induced cytopathicity by visual scoring of CPE; assay type: functional, organism-based
[18] = tested on: Vesicular stomatitis virus; test: Antiviral activity against Vesicular stomatitis virus infected in human HeLa cells assessed as inhibition of virus induced cytopathicity after 2 to 4 days by MTS assay; assay type: functional, organism-based
[19] = tested on: Coxsackievirus B4; test: Antiviral activity against coxsackievirus B4 infected in human HeLa cells assessed as inhibition of virus induced cytopathicity by visual scoring of CPE; assay type: functional, organism-based; conditions: Enterovirus B
[20] = tested on: Coxsackievirus B4; test: Antiviral activity against coxsackievirus B4 infected in human HeLa cells assessed as inhibition of virus induced cytopathicity after 2 to 4 days by MTS assay; assay type: functional, organism-based; conditions: Enterovirus B
[21] = tested on: Respiratory syncytial virus; test: Antiviral activity against Respiratory syncytial virus infected in human HeLa cells assessed as inhibition of virus induced cytopathicity by visual scoring of CPE; assay type: functional, organism-based
[22] = tested on: Respiratory syncytial virus; test: Antiviral activity against Respiratory syncytial virus infected in human HeLa cells assessed as inhibition of virus induced cytopathicity after 2 to 4 days by MTS assay; assay type: functional, organism-based
[23] = tested on: MDCK; test: Cytotoxicity against MDCK cells assessed as cell viability by MTS assay; assay type: cell-based, Canis lupus familiaris; conditions: dog, mdck; method in brief: as §1
[24] = Cytotoxicity against MDCK cells assessed as altered cell morphology; assay type: cell-based, Canis lupus familiaris; conditions: dog; method in brief: as §2
[25] = tested on: Influenza A virus; test: Antiviral activity against Influenza A H1N1 virus subtype infected in MDCK cells assessed as inhibition of virus induced cytopathicity by visual scoring of CPE; assay type: functional, organism-based
[26] = tested on: Influenza A virus; test: Antiviral activity against Influenza A H1N1 virus subtype infected in MDCK cells assessed as inhibition of virus induced cytopathicity after 2 to 4 days by MTS assay; assay type: functional, organism-based
[27] = tested on: Influenza A virus; test: Antiviral activity against Influenza A H3N2 virus subtype infected in MDCK cells assessed as inhibition of virus induced cytopathicity by visual scoring of CPE; assay type: functional, organism-based
[28] = tested on: Influenza A virus; test: Antiviral activity against Influenza A H3N2 virus subtype infected in MDCK cells assessed as inhibition of virus induced cytopathicity after 2 to 4 days by MTS assay; assay type: functional, organism-based
[29] = tested on: Influenza B virus; test: Antiviral activity against Influenza B virus infected in MDCK cells assessed as inhibition of virus induced cytopathicity by visual scoring of CPE; assay type: functional, organism-based
[30] = tested on: Influenza B virus; test: Antiviral activity against Influenza B virus infected in MDCK cells assessed as inhibition of virus induced cytopathicity after 2 to 4 days by MTS assay; assay type: functional, organism-based
[31] = Cytotoxicity against african green monkey Vero cells assessed as altered cell morphology; assay type: cell-based; conditions: chlorocebus sabaeus; method in brief: as §2
[32] = tested on: Human respirovirus 3; test: Antiviral activity against parainfluenza-3 virus infected in african green monkey Vero cells assessed as inhibition of virus induced cytopathicity after 2 to 4 days by MTS assay; assay type: functional, organism-based; conditions: Human respirovirus 3, Vero
[33] = tested on: Mammalian orthoreovirus 1; test: Antiviral activity against Reovirus 1 virus infected in african green monkey Vero cells assessed as inhibition of virus induced cytopathicity after 2 to 4 days by MTS assay; assay type: functional, organism-based; conditions: Mammalian orthoreovirus 1, Vero
[34] = tested on: Sindbis virus; test: Antiviral activity against Sindbis virus infected in african green monkey Vero cells assessed as inhibition of virus induced cytopathicity after 2 to 4 days by MTS assay; assay type: functional, organism-based
[35] = tested on: Coxsackievirus B4; test: Antiviral activity against Coxsackie virus B4 infected in african green monkey Vero cells assessed as inhibition of virus induced cytopathicity after 2 to 4 days by MTS assay; assay type: functional, organism-based; conditions: Enterovirus B
[36] = tested on: Punta Toro virus; test: Antiviral activity against Punta Toro virus infected in african green monkey Vero cells assessed as inhibition of virus induced cytopathicity after 2 to 4 days by MTS assay; assay type: functional, organism-based

| SMILES | MBC [1] [µg/mL] | MBC [2] [µg/mL] | MBC [3] [µg/mL] | MFC [4] [µg/mL] | MFC [5] [µg/mL] | CC50 [6] [µg/mL] | EC50 [7] [µg/mL] | EC50 [8] [µg/mL] | MCC [9] [µg/mL] | EC50 [10] [µg/mL] | EC50 [11] [µg/mL] | EC50 [12] [µg/mL] | EC50 [13] [µg/mL] | EC50 [14] [µg/mL] | CC50 [15] [µg/mL] | MCC [16] [µg/mL] | EC50 [17] [µg/mL] | EC50 [18] [µg/mL] | EC50 [19] [µg/mL] | EC50 [20] [µg/mL] | other results |
| --- | --- | --- | --- | --- | --- | --- | --- | --- | --- | --- | --- | --- | --- | --- | --- | --- | --- | --- | --- | --- | --- |
| Nc1ccccc1C(=O)n1c(-c2ccc(S(=O)(=O)O)cc2)nc2ccccc21 | 50 (≈ 127 µM) | > 50 | 1.56 (≈ 3.97 µM) | 50 (≈ 127 µM) | > 50 | 11 (≈ 28 µM) | > 4 | > 4 | > 100 | > 100 | > 100 | > 100 | > 100 | > 100 | > 100 | ≥ 20 | > 20 | > 20 | > 20 | > 20 | EC50 [21]: > 20 µg/mL; EC50 [22]: > 20 µg/mL; CC50 [23]: 4.1 µg/mL (≈ 10.4 µM); MCC [24]: ≥ 4 µg/mL; EC50 [25]: > 4 µg/mL; EC50 [26]: > 4 µg/mL; EC50 [27]: > 4 µg/mL; EC50 [28]: > 4 µg/mL; EC50 [29]: > 4 µg/mL; EC50 [30]: > 4 µg/mL; MCC [31]: 20 µg/mL; EC50 [32]: > 4 µg/mL; EC50 [33]: > 4 µg/mL; EC50 [34]: > 4 µg/mL; EC50 [35]: > 4 µg/mL; EC50 [36]: > 4 µg/mL |
| Nc1ccc(C(=O)n2c(-c3ccc(S(=O)(=O)O)cc3)nc3ccccc32)cc1 | 12.5 (≈ 31.8 µM) | > 50 | 25 (≈ 63.5 µM) | > 50 | > 50 | > 100 | > 100 | > 100 | > 100 | > 100 | > 100 | > 100 | > 100 | > 100 | > 100 | > 100 | > 100 | > 100 | > 100 | > 100 | EC50 [21]: > 100 µg/mL; EC50 [22]: > 100 µg/mL; CC50 [23]: 46.8 µg/mL (≈ 119 µM); MCC [24]: 20 µg/mL; EC50 [25]: > 4 µg/mL; EC50 [26]: > 4 µg/mL; EC50 [27]: > 4 µg/mL; EC50 [28]: > 4 µg/mL; EC50 [29]: > 4 µg/mL; EC50 [30]: > 4 µg/mL; MCC [31]: > 100 µg/mL; EC50 [32]: > 100 µg/mL; EC50 [33]: > 100 µg/mL; EC50 [34]: > 100 µg/mL; EC50 [35]: > 100 µg/mL; EC50 [36]: > 100 µg/mL |
| C=CC(=O)n1c(-c2ccc(S(=O)(=O)O)cc2)nc2ccccc21 | 6.25 (≈ 19 µM) | 12.5 (≈ 38.1 µM) | 1.56 (≈ 4.75 µM) | > 50 | > 50 | > 82 | > 20 | > 20 | 100 | > 20 | > 20 | > 20 | > 20 | > 20 | > 100 | > 100 | > 100 | > 100 | > 100 | > 100 | EC50 [21]: > 100 µg/mL; EC50 [22]: > 100 µg/mL; CC50 [23]: 14.1 µg/mL (≈ 42.9 µM); MCC [24]: ≥ 0.8 µg/mL; EC50 [25]: > 0.8 µg/mL; EC50 [26]: > 0.8 µg/mL; EC50 [27]: > 0.8 µg/mL; EC50 [28]: > 0.8 µg/mL; MCC [31]: > 100 µg/mL; EC50 [32]: > 100 µg/mL; EC50 [33]: > 100 µg/mL; EC50 [34]: > 100 µg/mL; EC50 [35]: > 100 µg/mL; EC50 [36]: > 100 µg/mL |
